ChEMBL document CHEMBL5357045, “Development of pharmacophore models for AcrB protein and the identification of potential adjuvant candidates for overcoming efflux-mediated colistin resistance” (2024)
Values after ≈ are worked out from the molar mass of the structure shown. Active and inactive are the calls of the source.

What was measured:
Escherichia coli [1] = experiment: Antibacterial activity against Escherichia coli BW25113; format: functional
Escherichia coli [2] = experiment: Antibacterial activity against Escherichia coli by broth dilution method; format: functional
Escherichia coli [3] = experiment: Antibacterial activity against Escherichia coli; format: functional
Klebsiella pneumoniae [4] = experiment: Antibacterial activity against Klebsiella pneumoniae UK48 incubated for 16 to 18 hrs by broth microdilution method; format: functional; conditions: time 16-18 hrs
In short: (§1)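 CLSI broth microdilution in cation-adjusted Mueller–Hinton broth, inoculum 5×10^5 CFU mL−1. Ranges tested: colistin 1024–2 μg mL−1, CCCP 80–1 μg mL−1, argatroban 1024–2 μg mL−1. Incubation is 37 °C for 16–18 h. Growth is visualized with triphenyl tetrazolium chloride, and the MIC is interpreted by CLSI breakpoint criteria.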

Morganella morganii [5] = experiment: Antibacterial activity against Morganella morganii UM869 incubated for 16 to 18 hrs by broth microdilution method; format: functional; conditions: time 16-18 hrs; in short: as §1
Morganella morganii [6] = experiment: Antibacterial activity against Morganella morganii UM573 incubated for 16 to 18 hrs by broth microdilution method; format: functional; conditions: time 16-18 hrs; in short: as §1
Klebsiella pneumoniae [7] = experiment: Synergistic antibacterial activity against Klebsiella pneumoniae UK48 in presence of colistin by checkerboard assay; format: functional
In short: (§2)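 Checkerboard run in triplicate in cation-supplemented Mueller–Hinton broth. Colistin 512 to 1 µg mL−1 is crossed with argatroban 256 to 2 µg mL−1. Inoculum is ~5–6×10^5 CFU mL−1, incubated 37 °C for 24 h. ΣFIC = C_A/MIC_A + C_B/MIC_B, where C is each drug's concentration in combination at the MIC well.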

Morganella morganii [8] = experiment: Synergistic antibacterial activity against Morganella morganii UM869 in presence of colistin by checkerboard assay; format: functional; in short: as §2
Morganella morganii [9] = experiment: Synergistic antibacterial activity against Morganella morganii UM573 in presence of colistin by checkerboard assay; format: functional; in short: as §2
Klebsiella pneumoniae [10] = experiment: Antibacterial activity against Klebsiella pneumoniae UK48 assessed as efflux pump inhibition by measuring mean fluorescence intensity incubated for 30 mins by EtBr staining based assay; format: functional, organism-based
In short: (§3)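 Isolates grown in LB broth and adjusted to 0.5 McFarland. Cultures with no drug, CCCP or test agent (fraction of each agent's MIC per isolate) were shaken 30 min at 37 °C, then swabbed cartwheel-style onto TSA plates containing EtBr 2.5 mg L⁻¹ and incubated 18 h at 37 °C. Swab fluorescence was imaged and mean intensity compared by Student's t-test. K. pneumoniae ATCC13882 and SDL79 served as controls.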

Morganella morganii [11] = experiment: Antibacterial activity against Morganella morganii UM573 assessed as efflux pump inhibition by measuring mean fluorescence intensity incubated for 30 mins by EtBr staining based assay; format: functional, organism-based; in short: as §3
Morganella morganii [12] = experiment: Antibacterial activity against Morganella morganii UM869 assessed as efflux pump inhibition by measuring mean fluorescence intensity incubated for 30 mins by EtBr staining based assay; format: functional, organism-based; in short: as §3
Klebsiella pneumoniae [13] = experiment: Bacteriostatic activity against Klebsiella pneumoniae UK48 incubated for 24 hrs by time-kill assay; format: functional, organism-based
In short: (§4)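 Log-phase cultures (~5×10^6 CFU mL−1) in cation-adjusted Mueller–Hinton broth at 37 °C are given drugs alone or combined at ¼ MIC; untreated growth is the control. At 0, 4, 8, 12 and 24 h, samples are diluted […] in 0.7% NaCl, 100 µL is plated on Mueller–Hinton agar overnight at 37 °C, and colonies are counted. Three repeats, mean reported.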

Morganella morganii [14] = experiment: Bacteriostatic activity against Morganella morganii UM869 incubated for 24 hrs by time-kill assay; format: functional, organism-based; in short: as §4
Morganella morganii [15] = experiment: Bacteriostatic activity against Morganella morganii UM573 incubated for 24 hrs by time-kill assay; format: functional, organism-based; in short: as §4
Escherichia coli [16] = experiment: Antibacterial activity against Escherichia coli AG100A; format: functional
Escherichia coli [17] = experiment: Antibacterial activity against Escherichia coli APEC_O2; format: functional
Escherichia coli [18] = experiment: Antibacterial activity against Escherichia coli ATCC 35218; format: functional

## CC1=CC(=O)c2c(O)cccc2C1=O [PLUMBAGIN]
Escherichia coli [1]
  MIC: 128 mg/L (≈ 680 µM)

## OC(c1cc(-c2ccc(C(F)(F)F)cc2)nc(C(F)(F)F)c1)C1CCCCN1 (centres undefined) [ENPIROLINE]
Escherichia coli [2]
  MIC: 20.2 mg/L (≈ 50 µM)

## CN(C)CCC=C1c2ccccc2CCc2ccccc21 [AMITRIPTYLINE]
Escherichia coli [1]
  MIC: 444 mg/L (≈ 1600 µM)

## Nc1ccnc2ccccc12 [QUINOLIN-4-AMINE]
Escherichia coli [2]
  MIC: 14.4 mg/L (≈ 100 µM)

## O=c1c2cc(O)c(O)cc2oc2cc(O)c([C@@H]3O[C@H](CO)[C@@H](O)[C@H](O)[C@H]3O)c(O)c12 [MANGIFERIN]
Escherichia coli [1]
  MIC: 512 mg/L (≈ 1210 µM)

## O=c1c(O)c(-c2ccc(O)c(O)c2)oc2cc(O)cc(O)c12 [QUERCETIN]
Escherichia coli [1]
  MIC: 1020 mg/L (≈ 3390 µM)

## O=c1c(-c2ccc(O)cc2)coc2cc(O)ccc12 [DAIDZEIN]
Escherichia coli [3]
  MIC: 16 mg/L (≈ 62.9 µM)

## C[C@@H]1CNc2c(cccc2S(=O)(=O)N[C@@H](CCCNC(=N)N)C(=O)N2CC[C@@H](C)C[C@@H]2C(=O)O)C1
Klebsiella pneumoniae [4]
  MIC: ≥ 512 mg/L
Morganella morganii [5]
  MIC: ≥ 512 mg/L
Morganella morganii [6]
  MIC: ≥ 512 mg/L
Klebsiella pneumoniae [7]
  MIC: 64 mg/L
Morganella morganii [8]
  MIC: 128 mg/L
Morganella morganii [9]
  MIC: 128 mg/L
Klebsiella pneumoniae [10]
  Activity: Active
Morganella morganii [11]
  Activity: Active
Morganella morganii [12]
  Activity: Active
Klebsiella pneumoniae [13]
  Activity: inactive
Morganella morganii [14]
  Activity: inactive
Morganella morganii [15]
  Activity: inactive

## CC(C)=CCC/C(C)=C/CO [GERANIOL]
Escherichia coli [16]
  MIC: 64 mg/L (≈ 415 µM)

## CN[C@H]1CC[C@@H](c2ccc(Cl)c(Cl)c2)c2ccccc21 [SERTRALINE]
Escherichia coli [17]
  MIC: 32 mg/L (≈ 104 µM)

## O=C(Cc1cccs1)N[C@@H]1C(=O)N2C(C(=O)O)=C(/C=C/c3ccc([N+](=O)[O-])cc3[N+](=O)[O-])CS[C@H]12 [NITROCEFIN]
Escherichia coli [3]
  MIC: 1.9 mg/L (≈ 3.68 µM)

## C[C@H]1[C@@H](O)O[C@@H]2O[C@@]3(C)CC[C@H]4[C@H](C)CC[C@@H]1[C@@]24OO3 [ARTENIMOL]
Escherichia coli [18]
  MIC: 1020 mg/L (≈ 3600 µM)

## O=c1[nH]c2ccccc2n1C1CCN(CCCC(c2ccc(F)cc2)c2ccc(F)cc2)CC1 [PIMOZIDE]
Escherichia coli [3]
  MIC: 92.3 mg/L (≈ 200 µM)

## CC[n+]1c(-c2ccccc2)c2cc(N)ccc2c2ccc(N)cc21 [HOMIDIUM]
Escherichia coli [3]
  MIC: 512 mg/L

## CC(=O)NC[C@H]1CN(c2ccc(N3CCOCC3)c(F)c2)C(=O)O1 [LINEZOLID]
Escherichia coli [3]
  MIC: 512 mg/L (≈ 1520 µM)

## CC(C)=CC[C@@H](O)C1=CC(=O)c2c(O)ccc(O)c2C1=O [SHIKONIN]
Escherichia coli [1]
  MIC: 256 mg/L (≈ 888 µM)

## CC[C@H]1OC(=O)[C@H](C)[C@@H](O[C@H]2C[C@@](C)(OC)[C@@H](O)[C@H](C)O2)[C@H](C)[C@@H](O[C@@H]2O[C@H](C)C[C@H](N(C)C)[C@H]2O)[C@](C)(O)C[C@@H](C)C(=O)[C@H](C)[C@@H](O)[C@]1(C)O [ERYTHROMYCIN]
Escherichia coli [3]
  MIC: 367 mg/L (≈ 500 µM)

## C[C@H]1[C@H](C)CC[C@]2(C(=O)O)CC[C@]3(C)C(=CC[C@@H]4[C@@]5(C)CC[C@H](O)C(C)(C)[C@@H]5CC[C@]43C)[C@H]12 [URSOLIC ACID]
Escherichia coli [3]
  MIC: 50 mg/L (≈ 109 µM)

## CC(Cc1ccc(O)c(O)c1)C(C)Cc1ccc(O)c(O)c1 (centres undefined) [NORDIHYDROGUAIARETIC ACID]
Escherichia coli [1]
  MIC: 512 mg/L (≈ 1690 µM)

## CC1(C)Cc2c(C#N)c(SCCc3ccccc3)nc(N3CCOCC3)c2CO1
Escherichia coli [3]
  MIC: 4.05 mg/L (≈ 9.89 µM)

## N#CC(C#N)=NNc1cccc(Cl)c1 [CARBONYL CYANIDE M-CHLOROPHENYLHYDRAZONE]
Klebsiella pneumoniae [4]
  MIC: 5 mg/L (≈ 24.4 µM)
Morganella morganii [5]
  MIC: 20 mg/L (≈ 97.7 µM)
Morganella morganii [6]
  MIC: 20 mg/L (≈ 97.7 µM)
Klebsiella pneumoniae [10]
  Activity: Active
Morganella morganii [11]
  Activity: Active
Morganella morganii [12]
  Activity: Active
Klebsiella pneumoniae [13]
  Activity: Active
Morganella morganii [14]
  Activity: Active
Morganella morganii [15]
  Activity: Active

## O=C(Nc1ccccc1)c1ccccc1C(=O)Nc1ccccc1
Escherichia coli [2]
  MIC: 64 mg/L (≈ 202 µM)

## Cc1onc(-c2ccccc2)c1C(=O)N[C@@H]1C(=O)N2[C@@H]1SC(C)(C)[C@@H]2C(=O)O [OXACILLIN]
Escherichia coli [3]
  MIC: 1020 mg/L (≈ 2550 µM)

## CN(C)CCCN1c2ccccc2Sc2ccc(Cl)cc21 [CHLORPROMAZINE]
Escherichia coli [1]
  MIC: 256 mg/L (≈ 803 µM)

## C[C@H]1[C@H](OC(=O)CCC(=O)O)O[C@@H]2O[C@@]3(C)CC[C@H]4[C@H](C)CC[C@@H]1[C@@]24OO3 [ARTESUNATE]
Escherichia coli [18]
  MIC: 4100 mg/L (≈ 10700 µM)
